In brackets after ≈: the same amount, converted by molar mass.
Tests used:
Assay type in all cases: functional
[1] = system: Candida albicans; experiment: Antifungal activity against Candida albicans ATCC Y0109 after 24 hrs by micro-broth dilution method; conditions: ATCC Y0109, 24 h
How it was run: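 ATCC quality-control strain, tested in every assay. NCCLS M27-A2 broth microdilution. Compounds were dissolved in DMSO, serially diluted in growth medium, inoculated and incubated at 35 °C, with growth read at 24 h. MIC80 is the first well with about 80% growth reduction relative to the drug-free control. Each test was run three times and the mean of replicates taken.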

[2] = system: Aspergillus fumigatus; experiment: Antifungal activity against Aspergillus fumigatus clinical isolate by micro-broth dilution method
How it was run: (§1)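 Clinical isolate. MIC by broth microdilution following the NCCLS M27-A2 reference method for yeasts. Compounds were dissolved in DMSO, serially diluted in growth medium, inoculated and incubated at 35 °C. MIC80 is the first well with about 80% less growth than the drug-free well. Each test was run three times and the mean of replicates reported.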

[3] = system: Cryptococcus neoformans; experiment: Antifungal activity against Cryptococcus neoformans ATCC BLS108 after 72 hrs by micro-broth dilution method; conditions: ATCC BLS108, 72 h
How it was run: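 Quality-control ATCC strain included in each assay. Microbroth dilution per NCCLS M27-A2. DMSO-dissolved compounds were serially diluted in growth medium, inoculated and held at 35 °C, with MIC read at 72 h. MIC80 is the first well showing about 80% growth reduction versus the drug-free well. Tests were done in triplicate and the mean reported.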

[4] = Antifungal activity against Fonsecaea compacta clinical isolate by micro-broth dilution method; how it was run: as §1
[5] = system: Nannizzia gypsea; experiment: Antifungal activity against Microsporum gypseum clinical isolate by micro-broth dilution method; how it was run: as §1
[6] = system: Trichophyton rubrum; experiment: Antifungal activity against Trichophyton rubrum clinical isolate by micro-broth dilution method; how it was run: as §1
[7] = system: Candida parapsilosis; experiment: Antifungal activity against Candida parapsilosis clinical isolate by micro-broth dilution method; conditions: Lodderomyces parapsilosis; how it was run: as §1
[8] = system: Candida tropicalis; experiment: Antifungal activity against Candida tropicalis clinical isolate by micro-broth dilution method; how it was run: as §1

Q: With O=C(/C=C/c1ccc(Cl)cc1)Nc1ccc(N2CCN(CC(O)(Cn3cncn3)c3ccc(F)cc3F)CC2)c(C(F)(F)F)c1 (configuration not stated) as the compound, how does the MIC80 [1] read?
A: 1 µg/mL (≈ 1.55 µM)

Q: What about the MIC80 [2] of the same compound?
A: 1 µg/mL (≈ 1.55 µM)

Q: What about the MIC80 [3] of the same compound?
A: 0.25 µg/mL (≈ 0.386 µM)

Q: What does the source list for CC(C)C(=O)Nc1ccc(N2CCN(CC(O)(Cn3cncn3)c3ccc(F)cc3F)CC2)c(C(F)(F)F)c1 (configuration not stated)?
A: MIC80 [4]: 4 µg/mL (≈ 7.24 µM); MIC80 [5]: 1 µg/mL (≈ 1.81 µM); MIC80 [1]: 0.25 µg/mL (≈ 0.452 µM); MIC80 [2]: 64 µg/mL (≈ 116 µM); MIC80 [6]: 1 µg/mL (≈ 1.81 µM); MIC80 [3]: 1 µg/mL (≈ 1.81 µM); MIC80 [7]: 0.25 µg/mL (≈ 0.452 µM); MIC80 [8]: 1 µg/mL (≈ 1.81 µM)

Q: For O=C(Nc1ccc(N2CCN(CC(O)(Cn3cncn3)c3ccc(F)cc3F)CC2)c(C(F)(F)F)c1)c1cccc(C(F)(F)F)c1 (configuration not stated), which MIC80 [1] is on record?
A: 0.0625 µg/mL (≈ 0.0955 µM)

Q: What about the MIC80 [2] of the same compound?
A: 16 µg/mL (≈ 24.4 µM)

Q: And the MIC80 [3]?
A: 0.0625 µg/mL (≈ 0.0955 µM)

Q: Which MIC80 [1] does the source give for Cc1ccc(/C=C/C(=O)Nc2ccc(N3CCN(CC(O)(Cn4cncn4)c4ccc(F)cc4F)CC3)c(C(F)(F)F)c2)cc1 (configuration not stated) here?
A: 0.25 µg/mL (≈ 0.399 µM)

Q: What about the MIC80 [2] of the same compound?
A: 4 µg/mL (≈ 6.38 µM)

Q: And the MIC80 [3]?
A: 1 µg/mL (≈ 1.6 µM)

Q: With O=C(Nc1ccc(N2CCN(CC(O)(Cn3cncn3)c3ccc(F)cc3F)CC2)c(C(F)(F)F)c1)c1ccc(F)cc1 (configuration not stated) as the compound, how does the MIC80 [4] read?
A: 4 µg/mL (≈ 6.62 µM)

Q: And the MIC80 [5]?
A: 1 µg/mL (≈ 1.65 µM)

Q: And the MIC80 [1]?
A: 4 µg/mL (≈ 6.62 µM)

Q: And the MIC80 [2]?
A: 4 µg/mL (≈ 6.62 µM)

Q: And the MIC80 [6]?
A: 4 µg/mL (≈ 6.62 µM)

Q: And the MIC80 [3]?
A: 16 µg/mL (≈ 26.5 µM)

Q: What about the MIC80 [7] of the same compound?
A: 0.25 µg/mL (≈ 0.414 µM)

Q: What about the MIC80 [8] of the same compound?
A: 1 µg/mL (≈ 1.65 µM)

Q: For O=C(/C=C/c1ccccc1[N+](=O)[O-])Nc1ccc(N2CCN(CC(O)(Cn3cncn3)c3ccc(F)cc3F)CC2)c(C(F)(F)F)c1 (configuration not stated), which MIC80 [1] is on record?
A: 0.25 µg/mL (≈ 0.38 µM)

Q: And the MIC80 [2]?
A: > 64 µg/mL

Q: And the MIC80 [3]?
A: 0.25 µg/mL (≈ 0.38 µM)

Q: Which results are given for O=C(/C=C/c1cccc(Br)c1)Nc1ccc(N2CCN(CC(O)(Cn3cncn3)c3ccc(F)cc3F)CC2)c(C(F)(F)F)c1 (configuration not stated)?
A: MIC80 [1]: 0.25 µg/mL (≈ 0.362 µM); MIC80 [2]: 1 µg/mL (≈ 1.45 µM); MIC80 [3]: 0.25 µg/mL (≈ 0.362 µM)

Q: Which MIC80 [4] does the source give for O=C(Nc1ccc(N2CCN(CC(O)(Cn3cncn3)c3ccc(F)cc3F)CC2)c(C(F)(F)F)c1)c1ccc(Cl)cc1 (configuration not stated) here?
A: 4 µg/mL (≈ 6.44 µM)

Q: And the MIC80 [5]?
A: 0.25 µg/mL (≈ 0.403 µM)

Q: What about the MIC80 [1] of the same compound?
A: 4 µg/mL (≈ 6.44 µM)

Q: What about the MIC80 [2] of the same compound?
A: 4 µg/mL (≈ 6.44 µM)

Q: And the MIC80 [6]?
A: 4 µg/mL (≈ 6.44 µM)

Q: And the MIC80 [3]?
A: > 64 µg/mL

Q: And the MIC80 [7]?
A: 0.25 µg/mL (≈ 0.403 µM)

Q: What about the MIC80 [8] of the same compound?
A: 1 µg/mL (≈ 1.61 µM)

Q: Which MIC80 [1] does the source give for O=C(/C=C/c1ccc(Cl)c(Cl)c1)Nc1ccc(N2CCN(CC(O)(Cn3cncn3)c3ccc(F)cc3F)CC2)c(C(F)(F)F)c1 (configuration not stated) here?
A: 0.25 µg/mL (≈ 0.367 µM)

Q: And the MIC80 [2]?
A: 4 µg/mL (≈ 5.87 µM)

Q: What about the MIC80 [3] of the same compound?
A: 0.25 µg/mL (≈ 0.367 µM)

Q: What does the source list for O=C(/C=C/c1ccc([N+](=O)[O-])cc1)Nc1ccc(N2CCN(CC(O)(Cn3cncn3)c3ccc(F)cc3F)CC2)c(C(F)(F)F)c1 (configuration not stated)?
A: MIC80 [1]: 0.0156 µg/mL (≈ 0.0237 µM); MIC80 [2]: 4 µg/mL (≈ 6.08 µM); MIC80 [3]: 0.25 µg/mL (≈ 0.38 µM)

Q: Which results are given for CCc1ccc(C(=O)Nc2ccc(N3CCN(CC(O)(Cn4cncn4)c4ccc(F)cc4F)CC3)c(C(F)(F)F)c2)cc1 (configuration not stated)?
A: MIC80 [1]: 0.25 µg/mL (≈ 0.407 µM); MIC80 [2]: 4 µg/mL (≈ 6.51 µM); MIC80 [3]: 0.0625 µg/mL (≈ 0.102 µM)

Q: With O=C(Nc1ccc(N2CCN(CC(O)(Cn3cncn3)c3ccc(F)cc3F)CC2)c(C(F)(F)F)c1)c1ccc(Cl)cc1Cl (configuration not stated) as the compound, how does the MIC80 [1] read?
A: 0.25 µg/mL (≈ 0.381 µM)

Q: What about the MIC80 [2] of the same compound?
A: 0.25 µg/mL (≈ 0.381 µM)

Q: What about the MIC80 [3] of the same compound?
A: 0.25 µg/mL (≈ 0.381 µM)

Q: Which results are given for Cc1ccc(C(=O)Nc2ccc(N3CCN(CC(O)(Cn4cncn4)c4ccc(F)cc4F)CC3)c(C(F)(F)F)c2)cc1 (configuration not stated)?
A: MIC80 [4]: 16 µg/mL (≈ 26.6 µM); MIC80 [5]: 1 µg/mL (≈ 1.67 µM); MIC80 [1]: 1 µg/mL (≈ 1.67 µM); MIC80 [2]: 64 µg/mL (≈ 107 µM); MIC80 [6]: 4 µg/mL (≈ 6.66 µM); MIC80 [3]: 1 µg/mL (≈ 1.67 µM); MIC80 [7]: 0.25 µg/mL (≈ 0.416 µM); MIC80 [8]: 1 µg/mL (≈ 1.67 µM)

Q: What does the source list for CC(=O)Nc1ccc(N2CCN(CC(O)(Cn3cncn3)c3ccc(F)cc3F)CC2)c(C(F)(F)F)c1 (configuration not stated)?
A: MIC80 [4]: 1 µg/mL (≈ 1.91 µM); MIC80 [5]: 1 µg/mL (≈ 1.91 µM); MIC80 [1]: 0.0625 µg/mL (≈ 0.119 µM); MIC80 [2]: > 64 µg/mL; MIC80 [6]: 1 µg/mL (≈ 1.91 µM); MIC80 [3]: 0.25 µg/mL (≈ 0.477 µM); MIC80 [7]: 0.25 µg/mL (≈ 0.477 µM); MIC80 [8]: 0.25 µg/mL (≈ 0.477 µM)

Q: For O=C(/C=C/c1cccc(F)c1)Nc1ccc(N2CCN(CC(O)(Cn3cncn3)c3ccc(F)cc3F)CC2)c(C(F)(F)F)c1 (configuration not stated), which MIC80 [1] is on record?
A: 0.25 µg/mL (≈ 0.396 µM)

Q: What about the MIC80 [2] of the same compound?
A: 16 µg/mL (≈ 25.4 µM)

Q: And the MIC80 [3]?
A: 0.25 µg/mL (≈ 0.396 µM)

Q: For O=C(Nc1ccc(N2CCN(CC(O)(Cn3cncn3)c3ccc(F)cc3F)CC2)c(C(F)(F)F)c1)c1ccc(OC(F)(F)F)cc1 (configuration not stated), which MIC80 [4] is on record?
A: 16 µg/mL (≈ 23.9 µM)

Q: What about the MIC80 [5] of the same compound?
A: 4 µg/mL (≈ 5.97 µM)

Q: And the MIC80 [1]?
A: 16 µg/mL (≈ 23.9 µM)

Q: What about the MIC80 [2] of the same compound?
A: 64 µg/mL (≈ 95.4 µM)

Q: What about the MIC80 [6] of the same compound?
A: 16 µg/mL (≈ 23.9 µM)

Q: What about the MIC80 [3] of the same compound?
A: 16 µg/mL (≈ 23.9 µM)

Q: What about the MIC80 [7] of the same compound?
A: 4 µg/mL (≈ 5.97 µM)

Q: What about the MIC80 [8] of the same compound?
A: 4 µg/mL (≈ 5.97 µM)

Q: Which results are given for CCC(=O)Nc1ccc(N2CCN(CC(O)(Cn3cncn3)c3ccc(F)cc3F)CC2)c(C(F)(F)F)c1 (configuration not stated)?
A: MIC80 [4]: 4 µg/mL (≈ 7.43 µM); MIC80 [5]: 1 µg/mL (≈ 1.86 µM); MIC80 [1]: 0.25 µg/mL (≈ 0.464 µM); MIC80 [2]: 16 µg/mL (≈ 29.7 µM); MIC80 [6]: 1 µg/mL (≈ 1.86 µM); MIC80 [3]: 1 µg/mL (≈ 1.86 µM); MIC80 [7]: 1 µg/mL (≈ 1.86 µM); MIC80 [8]: 0.25 µg/mL (≈ 0.464 µM)

Q: Which MIC80 [1] does the source give for O=C(/C=C/c1ccc(Br)cc1)Nc1ccc(N2CCN(CC(O)(Cn3cncn3)c3ccc(F)cc3F)CC2)c(C(F)(F)F)c1 (configuration not stated) here?
A: 1 µg/mL (≈ 1.45 µM)

Q: What about the MIC80 [2] of the same compound?
A: 1 µg/mL (≈ 1.45 µM)

Q: And the MIC80 [3]?
A: 0.25 µg/mL (≈ 0.362 µM)

Q: With O=C(/C=C/c1cccc([N+](=O)[O-])c1)Nc1ccc(N2CCN(CC(O)(Cn3cncn3)c3ccc(F)cc3F)CC2)c(C(F)(F)F)c1 (configuration not stated) as the compound, how does the MIC80 [1] read?
A: 0.25 µg/mL (≈ 0.38 µM)

Q: And the MIC80 [2]?
A: 4 µg/mL (≈ 6.08 µM)

Q: And the MIC80 [3]?
A: 0.0625 µg/mL (≈ 0.095 µM)
